# Reference: paper PMC11516114 (Protein Science : A Publication of the Protein Society, 2024)
# Read-outs that look alike come from different tables or passages of the source.
# Experiments:
# wild-type HIF-2α PAS-B [1] = target: T1, wild-type HIF-2α PAS-B (Homo sapiens, UniProt Q99814); assay: Isothermal titration calorimetry; format: binding
# Method in brief: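 Human HIF-2α PAS-B (residues 240–350), expressed with a cleavable His6-Gβ1 tag, purified by Ni2+ affinity, TEV cleavage, a second Ni2+ pass and size exclusion. ITC run at 25°C with protein (250–300 μM) titrated into 20 μM test compound: 25 injections, 250 s spacing, 350 rpm. Protein-into-buffer heats were subtracted.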
# wild-type HIF-2α PAS-B [2] = target: T1, wild-type HIF-2α PAS-B; settings: previously measured, ref Key et al. [2009]; cited from earlier work
# T1 sequence (Q99814 240-350): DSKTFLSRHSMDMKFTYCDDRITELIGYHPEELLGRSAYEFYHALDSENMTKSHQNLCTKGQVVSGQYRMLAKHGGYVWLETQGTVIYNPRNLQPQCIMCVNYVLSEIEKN
Compound,Kd (wild-type HIF-2α PAS-B [1]) [nM],Kd (wild-type HIF-2α PAS-B [2]) [nM]
"O=[N+]([O-])c1cc(C(F)(F)F)ccc1NCc1ccco1 [THS-020, N‐[(furan‐2‐yl)methyl]‐2‐nitro‐4‐(trifluoromethyl)aniline]",1350 ± 110,1500 ± 700
"O=[N+]([O-])c1cc(C(F)(F)F)ccc1NCc1ccsc1 [THS-017, 2‐nitro‐N‐[(thiophen‐3‐yl)methyl]‐4‐(trifluoromethyl)aniline]",600 ± 60,590 ± 50
